Sampled rows, rich in hits. Any-hit rate of the full collection: about 2.9%.
TRPC4 block = inhibitors of mouse TRPC4 channel, primary screen, Fluo4 calcium, HEK293 TRPC4beta/mu-opioid cells; Short transient receptor potential channel 4 (Mus musculus), Q9QUQ5; DAMGO-evoked Fluo4 calcium flux; active compounds read low; B-score at 10 µM; actives 0.39% (n = 300,000); AID 2247, 2010;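 active = B-score over 3 SD under the library average, no early fluorescence shift, positive overall ratio signal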
Target sequence (Q9QUQ5 whole entry, looked up): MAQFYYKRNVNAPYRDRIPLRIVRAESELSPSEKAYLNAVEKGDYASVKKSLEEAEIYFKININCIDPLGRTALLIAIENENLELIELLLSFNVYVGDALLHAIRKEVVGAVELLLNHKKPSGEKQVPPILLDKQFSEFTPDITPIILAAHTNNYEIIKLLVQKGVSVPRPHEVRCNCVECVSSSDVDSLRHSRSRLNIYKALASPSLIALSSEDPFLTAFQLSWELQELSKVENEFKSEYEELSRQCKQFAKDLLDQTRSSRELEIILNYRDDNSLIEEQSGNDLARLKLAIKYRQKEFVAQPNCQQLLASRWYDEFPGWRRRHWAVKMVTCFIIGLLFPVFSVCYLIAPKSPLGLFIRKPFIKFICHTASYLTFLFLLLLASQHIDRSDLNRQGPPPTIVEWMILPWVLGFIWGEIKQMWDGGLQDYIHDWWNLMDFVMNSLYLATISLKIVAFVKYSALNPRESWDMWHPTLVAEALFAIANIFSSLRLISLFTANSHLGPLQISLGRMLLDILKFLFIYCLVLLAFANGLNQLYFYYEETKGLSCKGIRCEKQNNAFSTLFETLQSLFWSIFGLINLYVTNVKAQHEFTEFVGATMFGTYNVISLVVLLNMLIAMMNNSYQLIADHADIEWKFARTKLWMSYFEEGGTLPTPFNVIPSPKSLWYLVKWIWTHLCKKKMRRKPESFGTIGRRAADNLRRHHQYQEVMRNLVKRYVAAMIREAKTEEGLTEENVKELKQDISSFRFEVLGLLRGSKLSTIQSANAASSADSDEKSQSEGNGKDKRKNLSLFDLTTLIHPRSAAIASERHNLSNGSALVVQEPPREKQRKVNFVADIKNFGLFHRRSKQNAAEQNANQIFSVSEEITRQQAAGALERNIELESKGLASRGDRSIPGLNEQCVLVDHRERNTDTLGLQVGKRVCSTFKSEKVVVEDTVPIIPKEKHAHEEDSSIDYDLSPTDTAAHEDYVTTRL
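Assay system: TRPC4beta/mu-opioid receptor HEK293 cell line; compound dosing: single concentration per test compound; detection: Fluo4 Ca2+ flux fluorescence; evaluation: per-well B score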
Kir21 block = inhibitors of mouse Kir2.1 inward-rectifier potassium channel | HEK293-Kir2.1, FluxOR thallium flux fluorescence; active compounds read low | B-score at 10 µM | actives 0.85% (n = 310,000);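 active = fluorescence ratio B-score at or below minus 3 SD of library scores, with starting-brightness B-score within 2 SD, cut at about -4.2 in these data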;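 note: channel flux triggered by added potassium and thallium sulfate stimulus; B-score of peak minus minimum fluorescence over baseline after thallium stimulus; more negative B-score means stronger Kir2.1 block with less thallium influx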
TRPC6 activator = mouse TRPC6 channel activators, primary screen, cell-based, HEK293, membrane potential dye; Short transient receptor potential channel 6 (Mus musculus), Q61143; HEK293-TRPC6 membrane potential dye fluorescence; active compounds read high; B-score at 10 µM; actives 0.13% (n = 310,000); AID 2550, 2010;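 active = B-score of the integrated fluorescence ratio above library mean plus 3 SD, and starting fluorescence ratio within library mean plus 5 SD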;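 note: higher score means more depolarization so channel activation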
TRPC4 agonist = activators of mouse TRPC4 channel, primary screen, Fluo4 calcium, HEK293 TRPC4beta/mu-opioid cells; B-score at 10 µM; actives 0.49% (n = 310,000); AID 2237, 2010; Fluo4 calcium fluorescence; active compounds read high; Short transient receptor potential channel 4 (Mus musculus), Q9QUQ5;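 active = B-score above 5 SD of library B-scores, and initial fluorescence ratio not above library mean plus 5 SD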;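 note: positive B-score marks a calcium rise read as TRPC4 activation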
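Incubation: 45 min room-temperature Fluo4 loading, 110 s read / System: HEK293 cells stably co-expressing mouse TRPC4beta and mu-opioid receptor / Signal: Fluo4 fluorescence, kinetic / Control set: buffer (low) and maximal DAMGO (high) / Measure: integrated baseline-normalised fluorescence ratio, converted to per-well B score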
TRPC6 inh = mouse TRPC6 channel inhibitors, primary screen, cell-based, HEK293, membrane potential dye; ACh-evoked depolarization; active compounds read low; B-score at 10 µM; Short transient receptor potential channel 6 (Mus musculus), Q61143; actives 1.1% (n = 310,000); AID 2553, 2010;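 active = B-score under library mean minus 3 SD, initial fluorescence not abnormally high, positive integrated signal ratio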;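 note: B-score derived from integrated fluorescence ratio over the kinetic read; more negative B-score means stronger inhibition of depolarization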
TRPC4 PAM = positive allosteric modulators of TRPC4, primary screen, cell-based, mouse TRPC4beta, HEK293 mu-opioid, Fluo-4 calcium. Short transient receptor potential channel 4 (Mus musculus), Q9QUQ5. DAMGO EC20, Fluo-4 Ca2+ flux; active compounds read high. B-score at 10 µM. actives 0.42% (n = 310,000). AID 2227, 2009;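 active = B-score of calcium response area above 5 SD of library B-scores, with initial fluorescence ratio within 5 SD of library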
Hits are given with their value; – = inactive.

SMILES	TRPC4 block	Kir21 block	TRPC6 activator	TRPC4 agonist	TRPC6 inh	TRPC4 PAM
CCN(c1nc(N)c(C(=O)N=C(N)N)nc1Cl)C(C)C	–	-5.7	–	100	–	–
CCCCOC1(c2ccccc2)NC(=S)NN=C1c1ccccc1 (configuration not stated)	–	–	–	–	–	–
O=Cc1c(SCCO)nc2ccccn2c1=O	–	–	–	–	–	–
NC(=O)COc1ccc2oc(-c3ccccc3)cc(=O)c2c1	–	–	–	–	–	–
CN1C2CCC1CC(NC(=O)CSCc1ccc(Cl)cc1Cl)C2 (configuration not stated)	–	–	–	–	–	–
COc1cccc(CN(C)CC(=O)Nc2sc3c(c2C#N)CCC3)c1OC	–	–	–	–	–	–
Cn1nc([N+](=O)[O-])c(C(C#N)c2ccccn2)c(Cl)c1=O (configuration not stated)	–	–	–	–	–	–
COc1ccc(NC2CCCN(C(=O)CCc3cccc(Cl)c3)C2)cc1 (configuration not stated)	–	-4.2	–	–	–	–
O=C(Nc1c(S(=O)(=O)c2ccc(Cl)cc2)csc1Br)c1ccccc1Cl	–	–	–	–	–	–
COc1ccc(S(=O)(=O)N2CCCOC2CNC(=O)C(=O)NCCCN2CCOCC2)cc1C (configuration not stated)	–	–	–	–	–	–
O=C(/C=C/c1ccco1)N(c1ccccn1)c1ccccn1	–	–	–	–	–	–
COc1cc(CN2CCCC(C(=O)c3ccccc3SC)C2)cc(OC)c1 (configuration not stated)	-6	–	–	–	–	–
Clc1ccc(OCCCNCc2ccccc2)c(Br)c1	–	-16	–	–	–	–
CCCCCCCNC(=O)C1(CC2CC(c3ccc(Cl)cc3)=NO2)CCNCC1 (configuration not stated)	–	-10	–	–	–	–
O=c1c2ccccc2nc(SCc2ccccc2)n1CC1CCCO1 (configuration not stated)	-7	–	–	–	–	–
CN(c1ncc(C(F)(F)F)cc1Cl)N1C(=O)c2cccc([N+](=O)[O-])c2C1=O	–	–	–	–	–	–
C/C(N)=C(/C#N)C(=O)CSc1nnc(-c2ccccc2)n1C	–	–	–	–	–	–
N#Cc1ccc(N2CCCNCC2)nc1	–	–	–	44	–	–
Cn1c(=O)cc(SCC(=O)NCCC2=CCCCC2)c2ccccc21	–	-5.5	–	–	–	–
CC(C)(C)C(=O)NC(=S)NNC(=O)c1ccncc1	–	–	–	–	–	–
Cc1ccc2nc(N(CCCN(C)C)C(=O)c3ccc(S(=O)(=O)N4CCCCCC4)cc3)sc2c1	–	–	–	43	–	14
COc1ccc(N2CCN(C(=O)c3ccc(NC(=O)C4=CSCCO4)cc3)CC2)cc1	–	–	–	–	–	–
Cc1ccc(C(OCC(O)CNCc2ccc(F)cc2)c2ccccc2)cc1 (configuration not stated)	–	-12	–	–	–	–
CC(Oc1ccc(Cl)cc1)C(=O)NNC(=S)NC(=O)c1ccco1 (configuration not stated)	–	–	–	183	–	–
O=[N+]([O-])c1cccc(CNC2CCCCCC2)c1	–	–	–	–	–	–
SMILES	TRPC4 block	Kir21 block	TRPC6 activator	TRPC4 agonist	TRPC6 inh	TRPC4 PAM
CN(c1ccc(C(=O)Nc2cccc(O)c2)cc1)S(=O)(=O)c1ccccc1	–	-4.8	–	–	–	–
Cc1ccc(S(=O)(=O)N(CC(=O)Nc2cccnc2)c2ccccc2C)cc1	–	–	–	–	–	–
CSCCC(NC(=O)c1ccccc1Cl)C(=O)NNC(=O)c1ccncc1 (configuration not stated)	–	–	–	–	–	–
CCn1c(=O)c2sccc2n2c(CCCC(=O)NC3CCN(Cc4ccccc4)CC3)nnc12	–	–	–	–	–	14
CSCCC(NS(=O)(=O)c1ccc(C)cc1)C(=O)N1CCN(C(c2ccccc2)c2ccccc2)CC1 (configuration not stated)	–	–	–	–	–	–
CCOC(=O)c1c(NC(NC(C)=O)C(Cl)(Cl)Cl)sc2c1CCCC2 (configuration not stated)	–	–	–	–	–	21
CC(C)(C(N)=O)N1CCN(c2ncc(C(F)(F)F)cc2Cl)CC1	–	–	–	61	–	–
Cn1c(NCc2ccccc2O)nc2ccccc21	-6	–	–	–	–	–
CCCOc1ccc(C(=O)NNC(=S)NC(=O)c2cccs2)cc1	–	–	–	175	–	–
Cn1nc(-c2ccc(Cl)cc2)nc2c(=O)n(C)c(=O)nc1-2	–	–	–	–	-5.1	–
CCCOc1ccc(CSC2=NCCN2)cc1[N+](=O)[O-]	–	–	–	–	–	12
N#CC(C#N)=c1ccc2c(c1)N1C3=C(CCCC3)CC3CCCCC31N=2 (configuration not stated)	–	–	–	–	-8.5	–
O=C(NCCCN1CCN(c2cccc(Cl)c2)CC1)C1CCC(=O)N1Cc1ccccc1Cl (configuration not stated)	-6	–	–	–	–	–
O=[N+]([O-])c1ccccc1NC1CCN(Cc2ccccc2)CC1	–	-7	–	–	–	–
Cc1oc(C(C)(C)C)cc1C(=O)N1CCN(c2ncccc2C(F)(F)F)CC1	–	–	–	–	–	11
O=C(O)C1=C[C@H](c2ccc(F)cc2)C[C@H](OCc2ccc(CO)cc2)O1	–	–	–	–	–	–
O=C(Oc1cccnc1)c1ccco1	–	–	–	–	–	–
CCn1c(C)nc2cc(C(=O)N/N=C(\C)c3ccc(OC)cc3O)ccc21	–	–	–	–	–	–
CCN1CCCC1CNS(=O)(=O)c1ccc(F)c(Cl)c1 (configuration not stated)	–	–	–	–	–	–
COc1ccc(CCC(C)Nc2ccccc2F)cc1 (configuration not stated)	–	–	–	–	–	–
C/C=C/c1ccc(OCCOc2cc(C=O)ccc2OC)c(OC)c1	–	–	–	–	–	–
COc1ccc(C(C)=O)cc1COC(=O)c1cnc(Cl)c(Cl)c1	–	–	–	–	–	–
COc1cccc(NC(=O)CN(C)C(C)C(=O)Nc2cc([N+](=O)[O-])ccc2Cl)c1 (configuration not stated)	–	–	–	–	–	–
